SUMO HTRF inh – inhibitors of human SUMOylation (UBC9) | P63279 | HTRF SUMOylation assay, SAE1/SAE2 + UBC9, in vitro | inhibition, % at 35 µM | 0.36% of 290,000 active | AID 2006; in the data active means inhibition above about 50%, passing the limit was not always enough; inconclusive means no clear call, values can overlap the other calls
Target sequence (P63279 whole entry, looked up): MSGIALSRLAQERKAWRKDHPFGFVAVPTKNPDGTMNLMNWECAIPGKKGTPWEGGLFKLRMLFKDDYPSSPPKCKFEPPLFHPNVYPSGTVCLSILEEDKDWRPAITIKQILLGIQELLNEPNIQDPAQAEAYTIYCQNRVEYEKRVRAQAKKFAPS
GSTO1 inh – counter-screen for RBBP9 inhibitors: inhibitors of human GSTO1; P78417; recombinant GSTO1, activity-based probe fluorescence polarization; inhibition, % at 5.96 µM; 1.1% of 300,000 active;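 active means inhibition above the campaign mean inhibition plus 3 SD, cut at about 35% in these data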;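 further: 0% = GSTO1-1 with DMSO and 100% = wells lacking GSTO1-1 enzyme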
Target sequence (P78417 whole entry, looked up): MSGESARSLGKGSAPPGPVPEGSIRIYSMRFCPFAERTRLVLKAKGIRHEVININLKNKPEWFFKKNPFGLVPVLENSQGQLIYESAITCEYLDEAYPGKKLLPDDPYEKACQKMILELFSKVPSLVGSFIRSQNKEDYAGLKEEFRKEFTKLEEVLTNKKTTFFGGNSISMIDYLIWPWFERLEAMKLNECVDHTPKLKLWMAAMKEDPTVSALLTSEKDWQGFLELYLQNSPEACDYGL
Rin1-Abl PPI inh – blocks binding of human Rin1 to Abl. P00519+Q13671. TR-FRET Rin1/Abl binding, biochemical. inhibition, % at 7.35 µM. 0.4% of 360,000 active; in the data active means inhibition above about 5%, passing the limit was not always enough
Apaf-1 inh – inhibitors of human Apaf-1 apoptosome; O14727; reconstituted apoptosome caspase-3 activity, DEVD-Rh110 fluorescence; inhibition, % at 20 µM; 0.71% of 330,000 active; AID 489030; active means inhibition of at least 40% at 20 µM;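 further: plate controls were DMSO wells for no effect and DEVD-CHO caspase inhibitor wells for full effect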
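System: Apoptosome proteins | Medium: Hepes pH 7.5 with detergent and BSA | Also added: Cytochrome c trigger plus (Z-DEVD)2-Rh110 caspase-3 substrate | Incubation: 30 min compound preincubation, 50 min activation, room temperature | Detection: Rhodamine 110 fluorescence at Ex 480/Em 540 nm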
UBC13 inh – inhibitors of human UBC13 polyubiquitin chain formation; TR-FRET; 0.47% of 330,000 active; inhibition, % at 20 µM; AID 485273; in the data active means inhibition above about 45%, passing the limit was not always enough; inconclusive means no clear call, values can overlap the other calls
Target sequence (P61088 whole entry, looked up): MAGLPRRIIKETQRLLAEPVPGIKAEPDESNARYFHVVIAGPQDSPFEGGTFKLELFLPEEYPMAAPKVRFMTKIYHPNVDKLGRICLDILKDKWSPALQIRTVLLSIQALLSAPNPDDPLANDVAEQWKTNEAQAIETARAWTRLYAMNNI
PAD4 inh – blocks human protein arginine deiminase 4; Q9UM07; recombinant PAD4, RCA probe fluorescence polarization; inhibition, % at 6.36 µM; 0.41% of 330,000 active; AID 485272;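 active means percent inhibition above a cutoff equal to the mean of all tested compounds plus 3 SD, cut at about 15% in these data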;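 further: 0% = PAD4 with RCA probe and DMSO and 100% = probe without PAD4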
Casp3 UBC13 ctr – caspase-3 inhibition (UBC13 counter-screen). Recombinant caspase-3, Caspase-Glo 3/7 luminescence, 60 min. 4% of 1,400 active. shares compounds with UBC13 inh. inhibition, % at 20 µM. AID 488856;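 active means mean inhibition across replicates above about 26%, limit read from the data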;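 further: plate controls were DMSO with caspase-3 for no effect and DMSO wells lacking enzyme for full effect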
UBC13 confirm – human UBC13 polyubiquitin inhibition, confirmed | shares compounds with UBC13 inh | UBC13 polyubiquitination, TR-FRET, biochemical | inhibition, % at 10 µM | 68% of 1,400 active | AID 488859; in the data active means inhibition above about 45%; inconclusive means no clear call, values can overlap the other calls
Numbers without * were called inactive; ? = inconclusive; / = no result shown. An excerpt weighted towards active compounds, which were near 2.2% of everything screened.

SMILES | SUMO HTRF inh | GSTO1 inh | Rin1-Abl PPI inh | Apaf-1 inh | UBC13 inh | PAD4 inh | Casp3 UBC13 ctr | UBC13 confirm
O=C(Nc1ccc(N2CCN(c3ccc(O)cc3)CC2)cc1)Oc1ccccc1 | 21 | 34 | 3 | -26 | 0 | 0 | / | /
Fc1cccc(-n2cc(-c3ccccc3)c3c(=S)nc[nH]c32)c1 | -3 | -18 | -4 | 10 | 56* | -6 | 0 | ?
CC(C(=O)NC1CCCC1)N(C(=O)c1snc(C(N)=O)c1N)c1ccc2c(c1)OCCO2 (configuration not stated) | 32 | -5 | -1 | -1 | 72* | -1 | 1 | 72*
Cc1[nH]c(=S)c(C#N)c(-c2ccccc2)c1C(=O)Nc1ccccc1 | 25 | 11 | 2 | 12 | 51* | -14 | 3 | ?
O=C(Nc1ccc(Cl)c(S(=O)(=O)N2CCOCC2)c1)[C@@H]1CCCN1C(=O)c1cccs1 | / | / | 2 | -2 | 6 | -2 | / | /
NC(N)=N/N=C/c1ccc(OCc2ccccc2)cc1 | -18 | -8 | -1 | 11 | 50* | 0 | 16 | 53*
Cn1nnnc1SCC(=O)N1CCN(S(=O)(=O)c2ccccc2)CC1 | -4 | 2 | -1 | -10 | 4 | -8 | / | /
CCOC(=O)c1c(NC(=O)c2ccc(C)cc2)sc2c1CC(C)(C)NC2(C)C | -4 | 6 | / | 54* | 49* | -3 | -3 | 11
Cc1ccc2sc(N(CCCN(C)C)C(=O)c3ccc(S(=O)(=O)N4CCc5ccccc5C4)cc3)nc2c1C | / | 2 | 2 | 33 | 24 | 5 | / | /
Oc1ccccc1Nc1nc(NCc2ccccc2)c2ccccc2n1 | -12 | -7 | 3 | 5 | 50* | -4 | -4 | 49*
O=C(CCCN1C(=O)/C(=C/c2ccccc2)SC1=S)Nc1ccc(C(=O)O)c(O)c1 | 9 | 25 | 1 | 10 | -13 | 12 | / | /
O=C1c2ccccc2-c2onc3c(Oc4ccccc4)cc(O)c1c23 | -7 | / | / | / | / | / | / | /
Cc1cccc(CN2[C@H](CO)C=CS2(=O)=O)c1 | / | / | 0 | / | / | / | / | /
CN1CCN(CC/C=C2/c3ccccc3Sc3ccc(S(=O)(=O)N(C)C)cc32)CC1 | 9 | 2 | 3 | 39 | 55* | -5 | 1 | 26
COc1cc2c(cc1Cl)/C(=C\CCN(C)C)c1ccccc1S2 | -12 | -1 | -4 | 10 | 25 | -1 | / | /
CCc1ccccc1NC(=O)CC1SCCNC1=O (configuration not stated) | -12 | -2 | 6 | -1 | -9 | -1 | / | /
Cc1ccc(S(=O)(=O)c2nc(S(C)(=O)=O)sc2N2CCOCC2)cc1 | -10 | -3 | 2 | -2 | 2 | 0 | / | /
Nc1nc(N)c2cc(Sc3ccc4ccccc4c3)ccc2n1 | 0 | 3 | -6 | 39 | 50* | -7 | 3 | 37
CCn1cnc2cc(NCc3ccc(OC)cc3)ccc21 | -12 | 1 | -3 | -10 | -7 | -6 | / | /
CC(=O)O[C@H]1[C@@H](O)[C@H](O)[C@H](Oc2c(O)c(C)c3c4c2[C@@H](C)CC[C@@H]4[C@@H](C)C[C@H]3C=C(C)C)O[C@H]1C | / | / | 3 | 22 | 52* | 1 | -2 | 32
Oc1ccc(/C=N/N=C/c2ccc(O)cc2)cc1 | 12 | -8 | -1 | -15 | -13 | -5 | / | /
Nn1cnnc1N/N=C/c1ccc(Cl)cc1Cl | 4 | / | -5 | 2 | -4 | / | / | /
NC(=O)c1nsc(C(=O)N(c2ccc(F)cc2)C(C(=O)NCC2CCCO2)c2c[nH]c3ccccc23)c1N (configuration not stated) | -10 | -4 | 1 | 18 | 63* | -4 | 2 | 64*
COc1ccc2nc(C)cc(SCC(=O)N/N=C/c3ccc(O)cc3O)c2c1 | 8 | -1 | -9 | 2 | 17 | 13 | / | /
O=C(Nc1ccc2c(c1)OCCO2)C(c1cc2ccccc2o1)N1CCC(Cc2ccccc2)CC1 (configuration not stated) | / | / | -2 | / | / | / | / | /
SMILES | SUMO HTRF inh | GSTO1 inh | Rin1-Abl PPI inh | Apaf-1 inh | UBC13 inh | PAD4 inh | Casp3 UBC13 ctr | UBC13 confirm
Cc1ccc(NC2=CC(=O)CC(c3ccccc3)C2)cc1 (configuration not stated) | 16 | -6 | -3 | -9 | 45* | 4 | -2 | 0
O=C1c2cccc3cccc(c23)N1Cc1cccc(F)c1 | 19 | -4 | -3 | 18 | 76* | 1 | -2 | 90*
CSc1ncccc1C(=O)OCC(=O)NC1CCCCC1 | / | / | -2 | -9 | 3 | -1 | / | /
CCOc1ccc2nc(N(CCCN(C)C)C(=O)c3ccc(S(=O)(=O)N4CCc5ccccc5C4)cc3)sc2c1 | 3 | -1 | -3 | 13 | 84* | -4 | 4 | 115*
CCC(=O)N1c2ccc(C)cc2C2=NNC(=S)NC21O (configuration not stated) | 14 | 0 | -1 | -11 | 47* | 0 | 3 | -13
CCN1C(=O)CC(C(C)C)N(C2CCCC2)c2nc(Nc3ccc(C(=O)NC4CCN(C)CC4)cc3OC)ncc21 (configuration not stated) | / | / | 0 | / | / | / | / | /
COc1cc(C(CCN2CCCCC2)c2c(OC)cc(OC)c3c(-c4ccccc4)cc(=O)oc23)cc(OC)c1OC (configuration not stated) | 4 | 2 | -4 | 18 | 48* | -5 | -2 | 29
CN(CCO)c1ccc(-c2n[nH]c(=O)c3ccccc23)cc1[N+](=O)[O-] | 9 | / | -14 | 6 | -45 | / | / | /
Cc1cccc(N(C(=O)c2snc(C(N)=O)c2N)C(C(=O)NCC2CCCO2)c2c[nH]c3ccccc23)c1 (configuration not stated) | -19 | -2 | 0 | 11 | 77* | 3 | 4 | 81*
C#CCOCCOCCOCCNc1nc(N2CCN(C(=O)[C@H](CCCCN)n3cc([C@@H](N)CC(C)C)nn3)CC2)nc(N2CCN(C(=O)[C@H](Cc3cc4ccccc4[nH]3)n3cc([C@@H](N)Cc4ccc(O)cc4)nn3)CC2)n1 | -1 | 5 | 2 | 6 | 103* | 1 | 2 | 116*
CCOC(=O)c1cccc(Nc2nc(-c3cccnc3)nc3ccccc23)c1 | 27 | -18 | 3 | 20 | 60* | -4 | -4 | 70*
